Results on eight molecules are retold here after ChEMBL document CHEMBL1143334, “Peri-substituted hexahydro-indolones as novel, potent and selective human EP3 receptor antagonists” (Bioorg Med Chem Lett, 2009).

For data set [1], the species on record is Homo sapiens. Description: Selectivity of human EP1 receptor over human EP3 receptor.
Data set [2] has as its target T1, Prostaglandin E2 receptor EP3 subtype (Homo sapiens, UniProt P43115).
T1 sequence (P43115 whole entry): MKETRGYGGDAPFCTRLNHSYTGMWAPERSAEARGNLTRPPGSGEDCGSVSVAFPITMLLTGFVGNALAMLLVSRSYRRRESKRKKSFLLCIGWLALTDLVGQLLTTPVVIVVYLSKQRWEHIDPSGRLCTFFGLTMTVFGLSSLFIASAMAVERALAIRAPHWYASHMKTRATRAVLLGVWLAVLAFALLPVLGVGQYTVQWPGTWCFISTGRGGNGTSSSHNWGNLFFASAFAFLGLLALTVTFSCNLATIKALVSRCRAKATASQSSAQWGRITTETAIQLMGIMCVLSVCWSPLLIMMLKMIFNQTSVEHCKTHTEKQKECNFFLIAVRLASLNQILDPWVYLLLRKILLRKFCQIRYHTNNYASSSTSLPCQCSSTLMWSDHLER
Description: Displacement of [3H]PGE2 from human EP3 receptor. Summed up:
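Displacement of [3H]-PGE2 from human EP3 receptor membrane preparations was run in buffer. IC50 values come from at least three experiments each.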
For orientation: Displacement assays read how much labelled ligand stays bound in the presence of the test substance.

Data set [3] deals with T2, Prostaglandin E2 receptor EP2 subtype (Homo sapiens, UniProt P43116). Description: Binding affinity to human EP2 receptor by radioligand binding assay.
T2 sequence (P43116 whole entry): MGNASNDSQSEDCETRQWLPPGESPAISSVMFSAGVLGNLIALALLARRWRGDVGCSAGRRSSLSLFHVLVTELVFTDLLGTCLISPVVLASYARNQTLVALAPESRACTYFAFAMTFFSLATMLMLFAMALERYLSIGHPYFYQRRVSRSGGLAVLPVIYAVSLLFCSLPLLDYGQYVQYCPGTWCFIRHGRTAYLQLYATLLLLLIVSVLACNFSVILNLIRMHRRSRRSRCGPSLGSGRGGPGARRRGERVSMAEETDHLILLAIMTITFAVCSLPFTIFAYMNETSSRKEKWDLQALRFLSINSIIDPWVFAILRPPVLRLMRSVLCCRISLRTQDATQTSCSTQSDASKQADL
Data set [4] addresses T3, Prostaglandin E2 receptor EP4 subtype (Homo sapiens, UniProt P35408). Description: Binding affinity to human EP4 receptor by radioligand binding assay.
For data set [5], the target named is T4, Prostaglandin E2 receptor EP1 subtype (Homo sapiens) (UniProt P34995).
T4 sequence (whole entry): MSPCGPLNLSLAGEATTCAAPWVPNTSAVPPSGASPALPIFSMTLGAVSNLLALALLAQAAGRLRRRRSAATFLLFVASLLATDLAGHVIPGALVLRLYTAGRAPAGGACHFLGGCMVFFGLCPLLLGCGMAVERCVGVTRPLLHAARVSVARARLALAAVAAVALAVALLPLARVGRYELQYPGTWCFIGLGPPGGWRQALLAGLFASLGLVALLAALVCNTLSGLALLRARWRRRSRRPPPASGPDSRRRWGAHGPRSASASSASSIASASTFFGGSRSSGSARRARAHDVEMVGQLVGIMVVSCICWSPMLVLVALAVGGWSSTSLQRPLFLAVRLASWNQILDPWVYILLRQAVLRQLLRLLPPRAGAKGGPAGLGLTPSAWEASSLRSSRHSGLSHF
Description: Binding affinity to human EP1 receptor at 20 uM by radioligand binding assay.

Data set [6] is filed under the species Homo sapiens. Description: Selectivity of human EP4 receptor over human EP3 receptor.
Data set [7] is described as follows: Metabolic stability in human liver microsomes after 30 mins. Format: ADME, Microsome. Conditions: read-out: Stability. Summed up:
(§1)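 Compound was incubated 30 min with liver microsomes from each species. Percent parent remaining was measured by LC/MS/MS.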
(In general: Liver microsomes are vesicles of endoplasmic reticulum, rich in cytochrome P450 enzymes.)

Data set [8] is filed under the species Homo sapiens. Description: Selectivity of human EP2 receptor over human EP3 receptor.
Data set [9] deals with T5, Prostaglandin E2 receptor EP3 subtype (Homo sapiens) (UniProt P43115).
T5 sequence (whole entry): T1 sequence (P43115 whole entry)
Description: Ratio of IC50 for human EP3 receptor in presence of 10% human serum to IC50 for human EP3 receptor in buffer. A digest of the protocol: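 Displacement of [3H]-PGE2 from human EP3 membrane preparations was run both with 10% human serum and in buffer alone. Fold-shift is IC50 with serum divided by IC50 in buffer.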

The species named for data set [10] is Homo sapiens. Description: Selectivity of human FP receptor over human EP3 receptor.
A short description of data set [11]: Metabolic stability in rat liver microsomes after 30 mins. Format: ADME, Microsome. Conditions: read-out: Stability. Summed up:
as §1

Data set [12] has as its target Prostaglandin F2-alpha receptor (Homo sapiens, UniProt P43088). Description: Binding affinity to human FP receptor by radioligand binding assay.
Data set [13] deals with T2, Prostaglandin E2 receptor EP2 subtype. Description: Binding affinity to human EP2 receptor at 20 uM by radioligand binding assay.
The target of data set [14] is T6, Prostaglandin E2 receptor EP1 subtype (Homo sapiens, UniProt P34995).
T6 sequence (P34995 whole entry): T4 sequence (whole entry)
Description: Binding affinity to human EP1 receptor by radioligand binding assay.

The target in data set [15] is T3, Prostaglandin E2 receptor EP4 subtype. Description: Binding affinity to human EP4 receptor at 20 uM by radioligand binding assay.
A short description of data set [16]: Aqueous solubility in 50 mM PSB buffer at pH 7.4 by HPLC analysis. It is filed as physicochemical. A digest of the protocol:
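Samples were stirred overnight in 50 mM PSB buffer, pH 7.4, then filtered. Concentration was measured by HPLC against a 5-point standard curve, giving thermodynamic solubility.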

The target of data set [17] is T1, Prostaglandin E2 receptor EP3 subtype. Description: Antagonist activity at human EP3 receptor expressed in CHO-K1 cells assessed as reversal of inhibition of forskolin-induced cAMP production. Format: functional, cell-based. A digest of the protocol: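 CHO-K1 cells stably expressing human EP3 were exposed to increasing test compound concentrations for 10 min at 37 °C, with 5 μM forskolin plus 5 nM PGE2 present. Read-out was the block of PGE2's inhibition of the forskolin-induced cAMP rise, giving IC50.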
On the technique in general: Changes in cAMP serve as a functional read-out for many G protein-coupled receptors.

Data set [18] is described as follows: Metabolic stability in monkey liver microsomes after 30 mins. It is filed as ADME, Macaca mulatta, Microsome. The settings on record: rhesus monkey, read-out: Stability. A digest of the protocol:
as §1

Data set [19] is described as follows: Metabolic stability in dog liver microsomes after 30 mins. The settings on record: read-out: Stability. It is filed as ADME, Canis lupus familiaris, Microsome. Summed up:
as §1

SMILES strings stand for the structures. ≈ marks a conversion by molar mass, not a printed value. Calls of active or inactive are those of the source. The rule behind the calls is not given here. Bounds are passed on as bounds.

T3 sequence (P35408 whole entry): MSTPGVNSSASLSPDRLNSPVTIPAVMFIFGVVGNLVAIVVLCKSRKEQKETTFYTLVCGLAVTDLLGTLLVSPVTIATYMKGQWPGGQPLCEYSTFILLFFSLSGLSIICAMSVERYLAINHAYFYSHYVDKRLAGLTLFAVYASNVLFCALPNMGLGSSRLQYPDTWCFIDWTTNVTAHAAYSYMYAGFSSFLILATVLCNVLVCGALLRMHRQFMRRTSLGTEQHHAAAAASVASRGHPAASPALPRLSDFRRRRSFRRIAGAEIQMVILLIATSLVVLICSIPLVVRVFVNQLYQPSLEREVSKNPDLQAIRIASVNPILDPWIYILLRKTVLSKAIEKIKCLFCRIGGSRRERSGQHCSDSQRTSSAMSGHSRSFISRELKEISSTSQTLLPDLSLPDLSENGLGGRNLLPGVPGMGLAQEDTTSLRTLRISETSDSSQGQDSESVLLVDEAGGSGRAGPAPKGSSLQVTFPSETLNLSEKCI
Prostaglandin F2-alpha receptor, sequence (P43088 whole entry): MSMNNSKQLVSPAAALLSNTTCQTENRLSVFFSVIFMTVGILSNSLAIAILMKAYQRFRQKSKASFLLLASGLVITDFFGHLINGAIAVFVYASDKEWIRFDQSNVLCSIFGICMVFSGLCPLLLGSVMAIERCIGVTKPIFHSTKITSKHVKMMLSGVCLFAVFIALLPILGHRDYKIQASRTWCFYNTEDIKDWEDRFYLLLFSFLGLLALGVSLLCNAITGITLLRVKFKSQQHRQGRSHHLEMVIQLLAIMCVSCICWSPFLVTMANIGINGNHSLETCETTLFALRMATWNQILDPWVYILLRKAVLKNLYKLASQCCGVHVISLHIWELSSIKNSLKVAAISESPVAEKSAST

What is called IC50 is the concentration that inhibits the measured activity by half. As for `CC12CCCC(/C=C/C(=O)NS(=O)(=O)c3ccc(F)c(F)c3)=C1N(Cc1ccc(F)c(F)c1)C(=O)C2` (centres undefined), the Selectivity ratio in [1], in data set [6], in data set [8] and in data set [10] was greater than 1000 throughout. The IC50 in data set [2] amounted to 0.0094 µM; in data set [3], 2.3 µM; in data set [4], 7.7 µM; in data set [12] it was 16.4 µM. Moreover, the outcome in data set [5] was inactive. For the same molecule, the remaining at 0.5 h was determined as 79% in data set [7] and 82% in data set [11]. Further, the fold change (FC) in data set [9] worked out at 3.2.

As for `COc1cccc(CN2C(=O)CC3(C)CCCC(/C=C/C(=O)NS(=O)(=O)c4ccc(F)c(F)c4)=C23)c1` (centres undefined), the Selectivity ratio in data set [1], in data set [6], in [8] and in data set [10] was greater than 1000 in each case. Moreover, the IC50 was determined as 0.0129 µM in data set [2], 7.5 µM in data set [4], 1.4 µM in data set [14] and 6.4 µM in [12]. In addition, in data set [13], the result was inactive. The remaining at 0.5 h came to 76% in [7] and 42% in data set [11]. The fold change (FC) in [9] was 4.2.

`CC12CCCC(/C=C/C(=O)NS(=O)(=O)c3cc(Cl)c(Cl)s3)=C1N(Cc1ccc3ccccc3c1)C(=O)C2` (centres undefined): the Selectivity ratio in data set [1], in [6], in data set [8] and in data set [10] was greater than 1000 each time. For the same molecule, the values for the concentration for half-maximal inhibition (IC50) in [2], in [14] and in data set [12] were 0.0068 µM, 6.9 µM and 10.2 µM, respectively. Besides, the result in data set [15] and in data set [13] was inactive. The remaining at 0.5 h in data set [7] came to 64%; in data set [11], 54%. For the same molecule, the fold change (FC) in [9] stood at 7.4.

The term solubility denotes the dissolved amount per volume that the medium holds. Take `CC1C(=O)N(Cc2ccc(F)c(F)c2)c2c(/C=C/C(=O)NS(=O)(=O)c3cc(F)c(F)cc3F)cccc21` (centres undefined): the solubility in [16] is 1580 µg/mL (≈ 2950 µM).

With `CC12CCCC(/C=C/C(=O)NS(=O)(=O)c3cc(F)c(F)cc3F)=C1N(Cc1ccc(Cl)cc1Cl)C(=O)C2` (centres undefined), the Selectivity ratio in data set [1], in [6], in data set [8] and in [10] was greater than 1000 throughout. In addition, the 50% inhibitory concentration (IC50) in data set [2] stood at 0.0037 µM; in [4], 20.8 µM; in data set [14] it was 11.6 µM; in data set [12], 7.6 µM. The outcome in [13] was inactive. Also, the remaining at 0.5 h amounted to 62% in data set [7] and 37% in [11]. Further, the fold change (FC) in data set [9] came out at 7.

Take `Cc1cn(Cc2ccc(F)c(F)c2)c2c(/C=C/C(=O)NS(=O)(=O)c3cc(F)c(F)cc3F)cc(F)cc12`: the solubility in [16] was less than 40 µg/mL.

Turning to `COc1cccc(CN2C(=O)CC3(C)CCCC(/C=C/C(=O)NS(=O)(=O)c4cc(Cl)c(Cl)s4)=C23)c1` (centres undefined), the Selectivity ratio in data set [1], in [6], in data set [8] and in data set [10] was greater than 1000 throughout. The IC50 in [2] was determined as 0.0064 µM; in [17], 0.0058 µM; in [12] it was 6.1 µM. Moreover, the outcome in data set [5], in [15] and in data set [13] was inactive. Moreover, the remaining at 0.5 h in data set [7] turned out to be 62%; in data set [11], 64%. In data set [9], the fold change (FC) is 4.8.

In the case of `CC12CCCC(/C=C/C(=O)NS(=O)(=O)c3cc(F)c(F)cc3F)=C1N(Cc1ccc(F)c(F)c1)C(=O)C2` (centres undefined), the Selectivity ratio in data set [1], in [6], in [8] and in data set [10] was greater than 1000 throughout. In addition, the concentration for half-maximal inhibition (IC50) in data set [2] was found to be 0.0077 µM; in data set [17] it was 0.0035 µM; in [3], 13.9 µM; in [4] it was 6.2 µM; in data set [12], 3.8 µM. In addition, the remaining at 0.5 h in data set [18] stood at 54%; in data set [7], 75%; in data set [19] it was 87%; in data set [11], 89%. Also, the result in data set [5] was inactive. The molecule further showed a solubility in data set [16] greater than 3000 µg/mL. The fold change (FC) in [9] was found to be 9.3.
